# Measurements from different studies.
# Lines come from different studies, so protocols differ.
# Target: Death-associated protein kinase 1 (DAPK1, Homo sapiens, UniProt P53355)
SMILES,read-out,mode,technique,tested at,measurement,value
COc1ncccc1-c1cnn2ccc(N3CCN(C(=O)OC(C)C)CC3)nc12,binding,,competition with immobilised ligand,1 µM,remaining binding,82%
Cn1cc(-c2cc(F)cc(N3CCn4c(cc5c4CCCC5)C3=O)c2CO)cc(Nc2ccc(N3CCN(C4COC4)CC3)cn2)c1=O,enzyme activity,inhibitor,,0.1 µM,inhibition,8%
COc1cc(Nc2ncc(F)c(Nc3ccc4c(n3)NC(=O)C(C)(C)O4)n2)cc(OC)c1OC,binding,,competition with immobilised ligand,10 µM,inhibition,97%
Cc1nn(C)cc1-c1nc2c(N3CCN(Cc4ccc(Cl)cc4)CC3)c(Cl)cnc2[nH]1,binding,,competition with immobilised ligand,1 µM,remaining binding,80%
O=c1[nH]c2ccccc2n1C1CCN(Cc2ccc(-c3[nH]c4cc5ncnc5cc4nc3-c3ccccc3)cc2)CC1,cell-free assay,,,0.5 µM,remaining signal,82.9%
Cn1cncc1[C@](O)(COc1ccc(C#N)cc1-c1ccc(OC(F)(F)F)cc1)c1ccc(C#N)cc1,cell-free assay,,competition with immobilised ligand,1 µM,remaining binding,84%
Cn1cc(-c2cccc(N3CCc4c(sc5c4CC(C)(C)C5)C3=O)c2CO)cc(Nc2ccncn2)c1=O,enzyme activity,inhibitor,,1 µM,inhibition,1%
Nc1ncc(-c2nc(N3CCOCC3)nc(N3CCOCC3)n2)c(C(F)F)n1,binding,,competition with immobilised ligand,10 µM,remaining binding,94%
CC(C)(C)c1cc(C=C(C#N)C#N)cc(Br)c1O,enzyme activity,inhibitor,,0.5 µM,remaining activity,85.9%
